The source of these data is ChEMBL document CHEMBL3124898, “Constituents of an extract of Cryptocarya rubra housed in a repository with cytotoxic and glucose transport inhibitory effects” (J Nat Prod, 2014).

The target in assay [1] is T1, Solute carrier family 2, facilitated glucose transporter member 1 (Homo sapiens) (UniProt P11166).
T1 sequence (whole entry): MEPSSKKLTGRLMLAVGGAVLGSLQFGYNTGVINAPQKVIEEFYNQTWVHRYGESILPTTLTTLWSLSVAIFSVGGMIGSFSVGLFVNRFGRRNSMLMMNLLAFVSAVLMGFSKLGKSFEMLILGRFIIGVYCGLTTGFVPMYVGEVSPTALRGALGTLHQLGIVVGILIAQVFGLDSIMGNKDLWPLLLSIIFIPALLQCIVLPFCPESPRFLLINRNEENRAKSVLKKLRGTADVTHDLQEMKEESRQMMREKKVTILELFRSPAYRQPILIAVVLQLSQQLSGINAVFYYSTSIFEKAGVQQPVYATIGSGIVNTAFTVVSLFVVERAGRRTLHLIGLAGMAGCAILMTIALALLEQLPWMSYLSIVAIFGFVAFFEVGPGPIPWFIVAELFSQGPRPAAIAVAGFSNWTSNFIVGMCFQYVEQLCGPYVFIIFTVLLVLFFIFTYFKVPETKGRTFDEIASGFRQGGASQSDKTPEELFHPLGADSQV
The assay can be described thus: Inhibition of GLUT-1 in human H1299 cells assessed as 2-deoxy-D-[3H]glucose uptake at 30 uM incubated for 15 mins prior to 2-deoxy-D-[3H]glucose challenge measured after 10 mins by liquid scintillation counting analysis (reference value: 100%). Format: cell-based. Further details: scale not given: the % may be the effect or the level left. Put shortly:
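Before dosing, H1299 human lung cancer cells were washed and held in serum-free DMEM for 2 h at 37 °C in 10% CO2, then in KRP buffer for 30 min at 37 °C. Compound was added at 30 μM final and incubated 15 min at 37 °C. Uptake was started with 37 MBq/L 2-deoxy-3H glucose plus 1 mM glucose (final) and stopped after 10 min by three cold PBS washes. Cells were NaOH-lysed and lysate radioactivity read by scintillation counting. Vehicle served as negative control and WZB117 (30 μM) as positive control. n = 3.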

Assay [2] concerns HT-29. The assay can be described thus: Cytotoxicity against human HT-29 cells. The class given is functional, cell-based. Summed up: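 HT-29 human colon cancer cells treated with serial dilutions of test samples. IC50 derived by nonlinear regression. Measured in triplicate in two independent experiments. Paclitaxel served as positive control.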
For assay [3], the system named is P388. The assay can be described thus: Cytotoxicity against mouse P388 cells. The class given is functional, cell-based.

Each structure is given as a SMILES string. pIC50: −log10 of the molar value.

Regarding `O=C(Oc1cccc(F)c1OC(=O)c1cccc(O)c1)c1cccc(O)c1`, the Activity in assay [1] was found to be 15.7%.

By pIC50 is commonly meant the IC50 on a negative log10 scale, so that one unit is a factor of ten. `CC(=O)O[C@H]1C(=O)[C@@]2(C)[C@H]([C@H](OC(=O)c3ccccc3)[C@]3(O)C[C@H](OC(=O)[C@H](O)[C@@H](NC(=O)c4ccccc4)c4ccccc4)C(C)=C1C3(C)C)[C@]1(OC(C)=O)CO[C@@H]1C[C@@H]2O` [PACLITAXEL]: the pIC50 in assay [2] was less than 5.00.

For the compound `O=C1CCC[C@@H]2C[C@H](C[C@](O)(CCc3ccccc3)O2)c2c(cc(O)c(C(=O)/C=C/c3ccccc3)c2O)O1`, in assay [2], the pIC50 was less than 5.00.

On to `O=C1C[C@@H]2C3=C(O[C@H](c4ccccc4)CC3=O)[C@@H]3[C@H]([C@@H]2O1)[C@H]1C[C@@H]2OC(=O)C[C@@H]2[C@@]3(C(=O)/C=C/c2ccccc2)C1=O`, for which the pIC50 in assay [2] is less than 5.00. Usually IC50 stands for the midpoint of a concentration-inhibition curve. `O=C(O)C[C@H]1CC=CC(=O)/C1=C(O)/C=C/c1ccccc1` gave an IC50 in assay [2] of more than 10 µg/mL.

Take `O=C1C[C@@H]2/C(=C(O)\C=C\c3ccccc3)C(=O)C=C[C@@H]2O1` [CRYPTOCARYONE]: the Activity in assay [1] came out at 58.7%. For the same compound, the pIC50 in assay [2] is 6.49; in assay [3], 7.40.

On to `O=C1C[C@@H]2C3=C(O[C@H](c4ccccc4)CC3=O)[C@@H]3[C@@H]([C@@H]4C=C5O[C@H](c6ccccc6)CC(=O)[C@@]53[C@H]3CC(=O)O[C@@H]43)[C@@H]2O1`, for which the pIC50 in assay [2] is less than 5.00. Turning to `O=C1C[C@@H]2C3=C(C=C[C@@H]2O1)O[C@@H](c1ccccc1)CC3=O` [CRYPTOCARYANONE A], the pIC50 in assay [2] is 4.96. The compound `O=C(/C=C/c1ccc(O)cc1)OCCCCCCCCCCCCCCCCOC(=O)/C=C/c1ccc(O)cc1` had a pIC50 in assay [2] of less than 5.00.
